Data taken from article PMC9643279 (Acta Pharmaceutica Sinica. B, 2022).
Each block holds one compound with its values, some of them ahead of it.

Columns and labels:
[1] = system: LPS-induced IL-1β, IL-6, TNFα; settings: cited from earlier work; for pro-inflammatory cytokine production: PKM2-targeted compounds
[2] = molecular target: T1, PGK1 (Homo sapiens, UniProt P00558); assay: PGK1 and GAPDH coupled enzyme assay, IC50 determination; assay type: biochemical
T1 sequence (P00558 1-417): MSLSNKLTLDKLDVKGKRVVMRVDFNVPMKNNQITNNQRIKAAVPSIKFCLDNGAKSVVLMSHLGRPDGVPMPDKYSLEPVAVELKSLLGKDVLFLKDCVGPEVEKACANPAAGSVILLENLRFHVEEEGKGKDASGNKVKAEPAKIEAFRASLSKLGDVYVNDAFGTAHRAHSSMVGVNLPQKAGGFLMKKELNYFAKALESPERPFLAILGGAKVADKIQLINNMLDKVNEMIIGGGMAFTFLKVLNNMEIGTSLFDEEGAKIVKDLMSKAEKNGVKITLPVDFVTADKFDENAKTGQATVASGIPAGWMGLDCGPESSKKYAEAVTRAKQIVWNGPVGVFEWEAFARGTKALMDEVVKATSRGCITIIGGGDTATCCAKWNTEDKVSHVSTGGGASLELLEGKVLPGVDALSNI
Procedure, shortened: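 His-tagged PGK1 was expressed from pET28a in E. coli BL21(DE3) pLysS (0.4 mmol/L IPTG, 3 h) and nickel-purified. PGK1 at 0.4 nmol/L was preincubated with test compound (DMSO, various concentrations) for 10 min at room temperature with shaking. OD340 was read every 15 s for 15 min at 37 °C; V0 came from the first 3 min, and inhibition was expressed as % of the DMSO V0.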

[3] = molecular target: T1, PGK1; assay: Protein thermal shift assay; assay type: binding; settings: Figs. S1I-J
Procedure, shortened: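 Recombinant PGK1 at 3 μmol/L was mixed with 5× SYPRO Orange and test compound or DMSO in 20 μL of 50 mmol/L HEPES pH 7.4, 150 mmol/L NaCl, 1 mmol/L DTT. Fluorescence was followed during thermal melting in a real-time PCR instrument, and Tm was derived with the instrument's thermal-shift software.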

[4] = molecular target: T1, PGK1; assay: Steady-state kinetic assay in the presence of gradient compound concentrations; assay type: biochemical
[5] = system: PGK1; settings: read-out: IC50 (reported); reported as a PGK1 inhibitor; cited from earlier work

Structure (SMILES): OCC1OC(O)CC(O)C1O (stereo not shown) [Compound 2-DG]
LPS-induced IL-1β ([1]; previous studies): blocks
transcription of IL-6 and TNFα ([1]; previous studies): unaffected

Structure (SMILES): Nc1cccc(S(=O)(=O)N2CCCN(S(=O)(=O)c3ccc4c(c3)OCCO4)CC2)c1 [DASA-58]
pro-inflammatory cytokine production [1]: only inhibit IL-1β production

IC50 [2]: 2300 nM
PGK1 thermal stability [3]: stabilized
Ki ([4]; Ki, ATP competitive, varying ATP, saturating 3-PG, competitive model): 2590 ± 10 nM
mode of inhibition versus ATP ([4]; Km of ATP increases, Vmax unchanged): ATP competitive inhibitor
mode of inhibition versus 3-PG ([4]; Vmax decreases, Km of 3-PG unchanged): noncompetitive inhibition
Structure (SMILES): CCOC(=O)c1nc2cc(Cl)c(Cl)cc2nc1N1CCCN(C(=O)CC)CC1 [LTP-10, ethyl 6,7-dichloro-3-(4-propionyl-1,4-diazepan-1-yl)quinoxaline-2-carboxylate]

IC50 [2]: 25200 nM
Structure (SMILES): CN(C)C(=O)CCSC(SCCC(=O)O)c1cccc(/C=C/c2ccc3ccc(Cl)cc3n2)c1 (stereo not shown) [MK-571]

Structure (SMILES): Cn1c2cc([S+](C)[O-])sc2c2cnn(Cc3cccc(N)c3)c(=O)c21 (stereo not shown) [TEPP-46]
pro-inflammatory cytokine production [1]: only inhibit IL-1β production

IC50 [2]: 6720 nM
Structure (SMILES): c1cc(-c2cnn3cc(-c4ccc(OCCN5CCCCC5)cc4)cnc23)ccn1 [dorsomorphin]

IC50 [2]: 1960 nM
Structure (SMILES): CC(C)[C@H](CO)Nc1nc(Nc2cccc(Cl)c2)c2ncn(C(C)C)c2n1 [purvalanol A]
IC50 [5]: 2500 nM
